Assay outcomes from PubChem.
This is a sample that favours compounds with a hit; in the whole collection about 1.1% have one here.
PMI activator = phosphomannose isomerase (human) activation | P34949 | purified human PMI, coupled resazurin fluorescence, 20 min; hits give high values; 1 = vehicle control, 0 substrate-free wells | activation factor at 20 µM | 190,000 tested, 0.005% active | AID 1214;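 active = activation factor of 2 or more at 20 µM, relative to plate controls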
Target sequence (P34949 whole entry, looked up): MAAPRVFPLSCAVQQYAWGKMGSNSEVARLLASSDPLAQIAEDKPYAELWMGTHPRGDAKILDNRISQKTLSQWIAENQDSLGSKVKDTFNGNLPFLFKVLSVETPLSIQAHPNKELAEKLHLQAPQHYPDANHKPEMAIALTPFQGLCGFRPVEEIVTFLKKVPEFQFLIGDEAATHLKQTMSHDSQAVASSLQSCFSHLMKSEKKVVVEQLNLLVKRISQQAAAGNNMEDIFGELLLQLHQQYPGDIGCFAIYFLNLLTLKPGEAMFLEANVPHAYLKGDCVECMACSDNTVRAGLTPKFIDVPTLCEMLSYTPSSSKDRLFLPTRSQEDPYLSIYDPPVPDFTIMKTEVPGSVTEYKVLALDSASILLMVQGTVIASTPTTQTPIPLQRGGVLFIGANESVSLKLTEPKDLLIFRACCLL
Diaphorase act = counter-screen for diaphorase-based assays: diaphorase activators and chemical reducers; Diaphorase/resazurin coupled assay, resorufin fluorescence, 16 min; hits give high values; 1 = vehicle wells, 0 = NADH-free wells; activation factor at 20 µM; 190,000 tested, 0.005% active; AID 1229;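 active = diaphorase activity raised at least twofold by the compound at 20 µM; inactive = activation factor below 2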
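test system = bacterial diaphorase enzyme (C. kluyveri) | quantity = enzyme 0.07 U/mL final | reagent = NADH substrate 0.114 mM plus resazurin dye 0.1 mM, final | incubation = 16 min enzyme reaction, ambient temperature | buffer or medium = HEPES pH 7.4 buffer with MgCl2 and Tween 20 | signal = fluorescence of resorufin, 544 nm excitation, 590 nm emission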
G6PDH counter = L. mesenteroides G6PDH inhibition counter-screen. Purified L. mesenteroides G6PDH, diaphorase/resazurin coupled fluorescence, 45 min. inhibition, % at 5 µM. 200,000 tested, 0.12% active. AID 1020; in the data active = inhibition above about 50%
Diaphorase inh = diaphorase inhibition or chemical oxidation counter-screen. 190,000 tested, 0.69% active. AID 1217. inhibition, % at 20 µM. diaphorase resazurin-to-resorufin fluorescence, NADH, 16 min; bacterial (C. kluyveri) enzyme, not human;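 active = primary screen inhibition at 20 µM above a set limit, cut at about 50% in these data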;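 also: plate controls were DMSO with full reaction for no effect and wells lacking NADH for full effect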
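System: Bacterial diaphorase enzyme (C. kluyveri) | Incubation: 16-min room-temperature incubation before reading | Benchmarks: No-NADH positive control and DMSO neutral control | Measured by: Resorufin fluorescence 544/590 nm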
PMI act satM6P = activators of human phosphomannose isomerase at near-saturating mannose 6-phosphate. P34949. coupled PMI enzyme assay, resazurin fluorescence, 20 min; hits give high values; 1 = untreated enzyme, 0 = substrate-free blank. activation factor at 20 µM. 190,000 tested, 0.34% active. AID 1216;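 active = activation factor of 2 or more at 20 µM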
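Test system – human PMI in coupled enzyme assay · Timing – 20 min incubation at room temperature · Detection – Diaphorase-driven resazurin-to-resorufin fluorescence, excitation 544, emission 590 nm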
Starred values were filed as active, the others as inactive.

SMILES	PMI activator	Diaphorase act	G6PDH counter	Diaphorase inh	PMI act satM6P
CCOC(=O)Cn1c(=S)[nH]c2c(oc3ccc(Cl)cc32)c1=O	1	0.6	-6	44	1.1
CCCc1nc2c(=O)n(C)c(=O)nc-2n(C)n1	0.6	0.5	56*	46	0.4
O=C(Nc1cccn(Cc2cccc(F)c2)c1=O)NC1CCCCC1	0.9	0.5	15	50*	0.7
O=C(NC1CCCCC1)NC1CC2CCC(C1)N2Cc1nnnn1Cc1ccc2c(c1)OCO2 (stereo not given)	1	0.9	-4	11	1
CC(C)CN(Cc1c(O)ccc2ccccc12)CC(C)C	0.6	0.6	32	44	0.3
O=S(NCc1ccco1)C12CC3CC(CC(C3)C1)C2 (stereo not given)	1.5	0.8	4	24	2*
O=C(O)COn1c(-c2ccccc2)nc2ccc([N+](=O)[O-])cc21	1.3	0.5	14	50*	0.8
O=C(NCCOc1ccc(Cl)cc1)C(=O)NCC1CCCO1 (stereo not given)	0.8	0.5	10	51*	0.7
CN1CCN(C(=O)c2ccc3c(=O)n(-c4ccc(F)cc4)c(=S)[nH]c3c2)CC1	1	0.6	0	37	0.9
Clc1ccc(-c2cn3cccnc3n2)cc1Cl	1.5	0.9	-13	8	2*
Cc1cc(N=Cc2c(O)ccc3cc(Br)ccc23)no1	0.5	0.4	23	64*	0.4
Cc1oc2c(c1C(=O)NCc1cccnc1)C(=O)c1ccccc1C2=O	1.7	1	59*	0	1
CC1=NN2C(=N)/C(=C\c3ccc(SCc4ccccc4)o3)C(=O)N=C2S1	0.5	0.9	0	9	0.6
CN1CCN(CC(=O)Nc2ccc([N+](=O)[O-])cc2Br)CC1	1	0.9	7	7	1.1
CC(=O)Nc1ccccc1N(C)S(=O)(=O)c1ccc(C)cc1	0.9	0.9	8	5	0.9
On1c2c(c3c4nonc4ccc31)CCCC2	0.5	0.4	47	56*	0.4
O=C(CSc1nc2[nH]ncc2c(=O)[nH]1)NCCc1ccccc1	1.1	1	4	3	1
Cn1cc(/C=C2\SC(=O)NC2=S)c2ccccc21	0.6	0.5	11	54*	0.5
CCOC(=O)c1cn(CC)c2cc(Cl)c([N+](=O)[O-])cc2c1=O	1.1	0.9	-4	11	1.1
Cc1ccc(-c2nn(CCC(=O)O)cc2CCC(=O)O)cc1	1	0.9	-4	11	1.1
O=S(=O)(Nc1ccc2c(c1)nc1n2CCN(Cc2ccccc2)C1)c1ccccc1	1.5	0.9	6	9	1.9
Cc1ccc(NC(=O)c2cncc(Br)c2)cc1S(=O)(=O)N(C)C	0.9	0.8	5	18	0.8
CCOC(=O)CSc1nnc(-c2cc(OC)c(OC)c(OC)c2)o1	1	1	6	-4	1.1
O=C(O)CCCN1C(=O)/C(=C\c2ccco2)SC1=S	0.7	0.4	14	59*	0.4
CS/C(=N\S(=O)(=O)c1cccs1)NC(=O)CSc1nc2ccccc2s1	1.7	0.9	-1	10	2.4*
SMILES	PMI activator	Diaphorase act	G6PDH counter	Diaphorase inh	PMI act satM6P
O=C(O)c1ccccc1-c1ccc(/C=c2\sc3nc4cc(Br)cnc4n3c2=O)o1	1.1	0.4	16	56*	1.1
O=[N+]([O-])C1=CC=C2C(=NC3(CCCCC3)N2O)C1=NC1CCCCC1	0.1	0.2	26	83*	0.2
COc1cc2c(cc1OC)CN(Cc1cc(=O)oc3c(C)c(C)ccc13)CC2	1.5	0.8	-31	16	1.8
CCSc1cc(C2C(C(=O)OC)=C(C)NC3=C2C(=O)CCC3)c(C)o1 (stereo not given)	1.1	0.9	7	6	2.1*
Nc1c(N2CCOCC2)cc(Cl)c2nonc12	0.6	0.6	49	43	0.3
O=C(Cc1ccc(Cl)cc1)Oc1cccc2cccnc12	0.7	0.6	63*	42	0.6
